For assay [1], the target named is Pantothenate synthetase (Mycobacterium tuberculosis (strain ATCC 25618 / H37Rv)) (UniProt P9WIL5). Nature of the assay: Recombinant Mtb pantothenate synthetase (PanC) inhibitors, coupled enzyme, confirmatory (AID 375; call rule not given here;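 note: 0% = full reaction with vehicle and 100% = no enzyme background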). The conditions noted are these: coupled enzyme assay; at 10 µM, stronger effect = higher value.
A short description of assay [2]: reducers of endogenous Her2 protein level, primary screen, SKBR3 breast tumor cells, AlphaScreen, ATP viability (AID 461;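 active = Her2 level under about 52% in both replicate screens, with viability over 70% of control, limit read from the data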;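 for Her2 level: lower value means less Her2 protein in the cells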;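 for viability: percent of carrier control wells set as 100% viability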). As to conditions: 18-24 h, measured here: SKBR3 viability, ATP luminescence, at 10 µM. Background: In Alpha technology, singlet oxygen from a donor bead excites a nearby acceptor bead.
The target of assay [3] is Receptor tyrosine-protein kinase erbB-2 (Homo sapiens) (UniProt P04626). The description is as above. The conditions noted are these: 18-24 h, at 10 µM, stronger effect = lower value.
The nature of assay [4]: SK-BR-3 cell growth inhibitors, pilot screen, 24 h, human (AID 572;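 active = viability at or below 10% of carrier control in both of two separate runs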;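 note: compound exposure lasted between 18 and 24 h rather than exactly 24 h; 100% = carrier-treated control wells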). The conditions noted are these: SK-BR-3 viability, CellTiter-Glo luminescence, at 10 µM, stronger effect = lower value. Background: Cellular ATP, detected with luciferase, serves as a proxy for viable cell number.
The nature of assay [5]: HUVEC growth inhibition – cell-based, human, primary screen (AID 575).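 Note: 100% = median of untreated cell wells with 0.1% DMSO on each plate.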 The conditions noted are these: HUVEC proliferation, CellTiter-Glo luminescence, 72 h; at 10 µM; stronger effect = lower value. The method, boiled down: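 system = HUVEC primary cells | amount = 1250 cells/well | buffer or medium = supplemented EBM, 2% fetal bovine serum | dosing = single-point 10 µM, DMSO 0.1% final | times = 72 h compound incubation | detection = CTG luminescence | read-out = % viability relative to median vehicle-well signal on each plate | control set = vehicle and MePR control wells | format = collagen-coated 384-well format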

The nature of assay [6]: growth inhibitors of H69AR lung tumor, primary screen, human, duplicate replicates (AID 580;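 active = viability at or under a set limit in both replicates, limit being median viability minus 3 SD, cut at about 48% in these data, passing the limit was not always enough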;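 note: 100% = mean luminescence of untreated wells and 0% = no signal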). As to conditions: H69AR lung tumor cells viability, ATP luminescence, 72 h; at 10 µM; stronger effect = lower value.
The nature of assay [7]: reversal of MRP1-mediated doxorubicin resistance, pilot screen, H69AR cells, doxorubicin co-treatment (AID 601;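 active = viability loss from added drug above about 55%, and viability with drug at most 40%, in both replicates, limit read from the data, passing the limit was not always enough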). As to conditions: CellTiter-Glo, 72 h, at 10 µM; for differential viability (reversal): stronger effect = higher value.
The nature of assay [8]: 384-well plate pilot, post-Golgi transport modulator project, inhibition of yeast transport mutant growth (AID 636; in the data active = inhibition above about 31%). The conditions noted are these: absorbance 615 nm, about 18 h, stronger effect = higher value.
The nature of assay [9]: growth suppression of yeast trafficking mutant, preliminary HTS, modulators of trafficking downstream of Golgi apparatus project, 1536-format plate, OD 615 nm (AID 637; in the data active = inhibition above about 30%). As to conditions: yeast transport mutant growth, absorbance 615 nm, 18 h; stronger effect = higher value.
[10] abbreviates: H69AR cells + 2 uM doxorubicin, measured here: viability with 2 uM doxorubicin, stronger effect = lower value.
[11] abbreviates: H69AR cells, compound alone cytotoxicity.

The source made the active and inactive calls.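 Rule for the calls, unless noted: active = viability at or below 30% in both replicate assays; inconclusive = viability at or below 30% in just one of the two assays; inactive = the rest.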

Pantothenate synthetase (Mycobacterium tuberculosis (strain ATCC 25618 / H37Rv)), sequence (P9WIL5 whole entry, looked up): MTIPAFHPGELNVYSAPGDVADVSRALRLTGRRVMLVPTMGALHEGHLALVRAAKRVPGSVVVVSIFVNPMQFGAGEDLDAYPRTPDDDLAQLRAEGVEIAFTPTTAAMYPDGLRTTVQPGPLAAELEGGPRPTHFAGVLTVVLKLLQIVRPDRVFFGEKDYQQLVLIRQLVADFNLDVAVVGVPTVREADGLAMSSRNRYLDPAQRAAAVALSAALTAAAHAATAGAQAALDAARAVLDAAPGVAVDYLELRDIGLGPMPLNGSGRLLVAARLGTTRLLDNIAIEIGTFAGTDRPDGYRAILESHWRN
Receptor tyrosine-protein kinase erbB-2 (Homo sapiens), sequence (P04626 whole entry, looked up): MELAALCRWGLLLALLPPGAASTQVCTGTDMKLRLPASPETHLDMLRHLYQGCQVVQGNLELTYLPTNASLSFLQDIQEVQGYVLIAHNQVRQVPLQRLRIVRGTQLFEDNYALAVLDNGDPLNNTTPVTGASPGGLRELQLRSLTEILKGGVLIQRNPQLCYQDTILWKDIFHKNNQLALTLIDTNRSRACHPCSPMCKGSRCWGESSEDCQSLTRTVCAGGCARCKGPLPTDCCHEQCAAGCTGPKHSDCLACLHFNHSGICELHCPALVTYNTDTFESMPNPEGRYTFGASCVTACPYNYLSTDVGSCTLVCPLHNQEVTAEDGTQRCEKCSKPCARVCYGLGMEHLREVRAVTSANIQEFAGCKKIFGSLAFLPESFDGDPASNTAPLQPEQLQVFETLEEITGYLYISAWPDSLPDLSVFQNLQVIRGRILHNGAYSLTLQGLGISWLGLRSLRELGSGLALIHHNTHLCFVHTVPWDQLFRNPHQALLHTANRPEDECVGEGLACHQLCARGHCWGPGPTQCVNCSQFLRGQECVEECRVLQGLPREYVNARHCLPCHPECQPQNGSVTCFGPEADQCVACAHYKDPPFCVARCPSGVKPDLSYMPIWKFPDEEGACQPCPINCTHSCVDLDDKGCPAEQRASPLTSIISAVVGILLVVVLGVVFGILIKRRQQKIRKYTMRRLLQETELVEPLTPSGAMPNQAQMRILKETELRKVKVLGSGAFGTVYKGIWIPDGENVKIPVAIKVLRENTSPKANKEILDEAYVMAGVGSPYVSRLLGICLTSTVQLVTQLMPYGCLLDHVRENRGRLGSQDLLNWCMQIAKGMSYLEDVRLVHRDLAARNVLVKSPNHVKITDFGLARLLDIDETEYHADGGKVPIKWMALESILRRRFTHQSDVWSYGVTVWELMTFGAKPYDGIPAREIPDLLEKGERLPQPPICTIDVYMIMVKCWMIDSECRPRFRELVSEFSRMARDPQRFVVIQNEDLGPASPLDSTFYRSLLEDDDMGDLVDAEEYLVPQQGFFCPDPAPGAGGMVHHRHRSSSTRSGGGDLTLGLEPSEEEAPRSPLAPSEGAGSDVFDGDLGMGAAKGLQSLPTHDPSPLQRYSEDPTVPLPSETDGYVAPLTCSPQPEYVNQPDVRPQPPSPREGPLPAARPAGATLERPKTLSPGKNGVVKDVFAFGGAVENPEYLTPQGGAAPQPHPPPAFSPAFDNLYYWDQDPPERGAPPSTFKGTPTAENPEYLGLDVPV

By inhibition is commonly meant the relative decrease from the control value, in per cent. One may read the viability as a read-out of living cells in per cent, often relative to untreated cells. Consider `O=C(c1ccc2nc(-c3ccco3)c(-c3ccco3)nc2c1)N1CCC2(CC1)OCCO2`, for which the inhibition was 0% (inactive) in [1], -4.87% (inactive) in [8] and 4.33% (inactive) in [9]. Further, the viability in assay [2] is 93%; in [4] it was 93% (inactive); in [5], 97.1% (inactive); in assay [6], 90.5% (inactive); in assay [7] (setting [10]), 82.7%; in [7] (setting [11]) it was 90.5%. Also, the Her2 level in assay [3] was 106% (inactive). In [7] (H69AR cells + 2 uM doxorubicin), the differential viability (reversal) is 7.87% (inactive).
As for `CCOc1ccc(-n2c(O)c(C=NCCN3CCNCC3)c(=O)[nH]c2=O)cc1`, the inhibition in assay [1] is 3% (inactive); in assay [8] it was -1.58% (inactive); in assay [9] it was -3.71% (inactive). The viability is 102% in assay [2]; 102% (inactive) in [4]; 100% (inactive) in [5]; 89% (inactive) in assay [6]; 93.8% in assay [7] (setting [10]); 89% in assay [7] (setting [11]). For the same molecule, the Her2 level in [3] was 77.5% (inactive). Moreover, in [7] (H69AR cells + 2 uM doxorubicin), the differential viability (reversal) is -4.71% (inactive).
As for `O=C(COc1ccc2ccccc2c1)N1CCN(C2CCN(Cc3ccccc3)CC2)CC1`, the inhibition in assay [1] is 0% (inactive); in assay [8], -0.13% (inactive); in assay [9] it was 1.8% (inactive). Moreover, the viability in assay [2] was 93%; in assay [4], 93% (inactive); in assay [5], 62.5% (inactive); in assay [6], 99.8% (inactive); in assay [7] (setting [10]), 96%; in assay [7] (setting [11]), 99.8%. In assay [3], the Her2 level is 92% (inactive). The differential viability (reversal) in assay [7] (H69AR cells + 2 uM doxorubicin) was 3.83% (inactive).
As for `Cc1ccc(OCC(=O)NCCN2CCN(C(=O)COc3ccc(C)cc3)CC2)cc1`, the inhibition in assay [1] was 0% (inactive); in [8], -1.76% (inactive); in assay [9], -5.56% (inactive). For the same molecule, the viability in [2] was 124%; in assay [4] it was 124% (inactive); in [5], 88.5% (inactive); in assay [6], 95.2% (inactive); in assay [7] (setting [10]) it was 93.9%; in [7] (setting [11]), 95.2%. Moreover, the Her2 level in [3] was 106% (inactive). For the same molecule, in [7] (H69AR cells + 2 uM doxorubicin), the differential viability (reversal) is 1.29% (inactive).
Consider `COCCOC(=O)C1=C(N)Oc2c(c(=O)oc3ccccc23)C1c1ccncc1` (configuration not stated), for which the inhibition in assay [1] was 10% (inactive); in [8], -2.76% (inactive); in [9] it was -2.22% (inactive). Also, the viability is 122% in [2]; 122% (inactive) in [4]; 98.5% (inactive) in [5]; 92% (inactive) in assay [6]; 87.7% in assay [7] (setting [10]); 92% in assay [7] (setting [11]). In addition, in assay [3], the Her2 level is 72% (inactive). The differential viability (reversal) in [7] (H69AR cells + 2 uM doxorubicin) is 4.34% (inactive).
For `N#Cc1ccccc1Cn1cc(C(=O)C2CC2)c2ccccc21`, the inhibition in assay [1] was 0% (inactive); in assay [8], -3.38% (inactive); in [9], -5.5% (inactive). Besides, the viability was 86% in assay [2]; 86% (inactive) in assay [4]; 81.5% (inactive) in assay [5]; 59.4% (inactive) in [6]; 91.8% in assay [7] (setting [10]); 59.4% in assay [7] (setting [11]). The Her2 level in assay [3] was 103% (inactive). Moreover, the differential viability (reversal) in assay [7] (H69AR cells + 2 uM doxorubicin) is -32.4% (inactive).
Turning to `Cc1ccc(C)c(C2(O)CC(C)N(C)CC2C)c1` (configuration not stated), the inhibition in [1] was 0% (inactive); in assay [8], -1.32% (inactive); in assay [9] it was -2.7% (inactive). The viability in assay [2] was 110%; in [4], 110% (inactive); in assay [5], 94.9% (inactive); in assay [6], 102% (inactive); in [7] (setting [10]), 91.7%; in assay [7] (setting [11]) it was 102%. The Her2 level in [3] was 103% (inactive). Also, the differential viability (reversal) in [7] (H69AR cells + 2 uM doxorubicin) was 10.4% (inactive).
`CC(=NCCCO)c1c(O)n(Cc2ccccc2)c(=O)[nH]c1=O`: the inhibition was 0% (inactive) in assay [1], -4.61% (inactive) in [8] and 3.67% (inactive) in assay [9]. In addition, the viability in assay [2] was 95%; in assay [4] it was 95% (inactive); in assay [5] it was 98.6% (inactive); in assay [6], 94.4% (inactive); in [7] (setting [10]), 90.2%; in assay [7] (setting [11]), 94.4%. Besides, in assay [3], the Her2 level was 94% (inactive). Also, the differential viability (reversal) in assay [7] (H69AR cells + 2 uM doxorubicin) is 4.15% (inactive).
As to `CCN1CCN(C(=O)COc2cc(=O)n(CC)c3ccccc23)CC1`, the inhibition is 0% (inactive) in [1], 0.38% (inactive) in assay [8] and 0.67% (inactive) in assay [9]. Moreover, the viability is 80.5% in assay [2]; 80.5% (inactive) in assay [4]; 89.2% (inactive) in assay [5]; 90.3% (inactive) in [6]; 67.6% in [7] (setting [10]); 90.3% in assay [7] (setting [11]). In assay [3], the Her2 level is 104% (inactive). In addition, in [7] (H69AR cells + 2 uM doxorubicin), the differential viability (reversal) was 22.7% (inactive).
Regarding `CCOc1cc2[nH]c(=S)n(CCCC(=O)N3CCC4(CC3)OCCO4)c(=O)c2cc1OCC`, the results for the inhibition in assay [1], in assay [8] and in [9] were 0% (inactive), -4.59% (inactive) and -4.75% (inactive), respectively. In addition, the viability in [2] was 88.5%; in assay [4], 88.5% (inactive); in [5], 78.2% (inactive); in [6], 89.2% (inactive); in assay [7] (setting [10]), 93.2%; in assay [7] (setting [11]), 89.2%. Also, the Her2 level in assay [3] was 85.5% (inactive). Also, the differential viability (reversal) in [7] (H69AR cells + 2 uM doxorubicin) is -4% (inactive).
As for `Cc1nn(Cc2ccccc2Cl)c(Cl)c1C(=O)OCC(=O)NCc1ccco1`, the inhibition in assay [1] was 0% (inactive); in [8] it was -3.2% (inactive); in assay [9], -0.82% (inactive). In addition, the viability in [2] was 85%; in [4] it was 85% (inactive); in assay [5], 98.6% (inactive); in assay [6], 85.6% (inactive); in [7] (setting [10]), 92.3%; in assay [7] (setting [11]), 85.6%. Moreover, the Her2 level in [3] was 76% (inactive). Besides, in assay [7] (H69AR cells + 2 uM doxorubicin), the differential viability (reversal) is -6.68% (inactive).
For `Cc1ccc(C)c(NC2=NCCCS2)c1`, the inhibition is 0% (inactive) in assay [1], -8.08% (inactive) in [8] and -1.59% (inactive) in assay [9]. In addition, the viability in [2] was 108%; in [4], 108% (inactive); in assay [5], 91.9% (inactive); in [6], 104% (inactive); in [7] (setting [10]), 92.9%; in assay [7] (setting [11]), 104%. Besides, the Her2 level in assay [3] is 89.5% (inactive). The differential viability (reversal) in assay [7] (H69AR cells + 2 uM doxorubicin) is 11.3% (inactive).
Regarding `COc1ccc(OC)c([C@@H](O)[C@H](C)NC(C)(C)C)c1`, the inhibition in [1] was 6% (inactive). Besides, the viability in assay [2] was 100%; in [4] it was 100% (inactive); in [5], 92.3% (inactive); in [6], 97.5% (inactive); in [7] (setting [10]), 98.5%; in assay [7] (setting [11]), 97.5%. In assay [3], the Her2 level is 120% (inactive). For the same molecule, in assay [7] (H69AR cells + 2 uM doxorubicin), the differential viability (reversal) was -0.98% (inactive).
As for `Cn1c(C(=O)N2CCC3(CC2)OCCO3)cc2c(=O)n(C)c3ccccc3c21`, the inhibition in assay [1] was 0% (inactive); in assay [8], -3.82% (inactive); in assay [9], -5.45% (inactive). For the same molecule, the viability is 108% in [2]; 108% (inactive) in [4]; 80.2% (inactive) in assay [5]; 80.6% (inactive) in [6]; 86.4% in [7] (setting [10]); 80.6% in [7] (setting [11]). Further, in [3], the Her2 level is 82.5% (inactive). Moreover, the differential viability (reversal) in assay [7] (H69AR cells + 2 uM doxorubicin) was -5.79% (inactive).

For the origin of these results see PubChem BioAssay.
